The nature of series [1]: Produrg conversion in pH 7.4 PBS/30% methanol assessed as GSH-mediated darunavir formation by measuring half life at 4 uM in presence of 10 mM GSH by UPLC-MS analysis. The series is classed as ADME. Conditions: pH 7.4, 4 µM. Summed up:
(§1)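 Heterodimer at 4 μM was incubated at 37 °C with 250 mM DTT or 10 mM GSH. The solvent was degassed 30% methanol/PBS (pH ~ 7.4) containing 5 μM quinine as internal standard. Reductant-triggered release of the monomeric drugs was followed over time and given as t1/2.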

Series [2] can be described thus: Produrg conversion in pH 7.4 PBS/30% methanol assessed as DTT-mediated abacavir formation by measuring half life at 4 uM in presence of 250 mM DTT by UPLC-MS analysis. The series is classed as ADME. Conditions: buffer, pH 7.4, 4 µM. Summed up:
as §1

The nature of series [3]: Produrg conversion in pH 7.4 PBS/30% methanol assessed as GSH-mediated abacavir formation by measuring half life at 4 uM in presence of 10 mM GSH by UPLC-MS analysis. The class given is ADME. Conditions: pH 7.4, 4 µM. Put shortly: as §1
A short description of series [4]: Produrg conversion in pH 7.4 PBS/30% methanol assessed as DTT-mediated darunavir formation by measuring half life at 4 uM in presence of 250 mM DTT by UPLC-MS analysis. The series is classed as ADME. Particulars: buffer, pH 7.4, 4 µM. Put shortly:
as §1

The subject of series [5] is Human immunodeficiency virus 1. In words: Antiviral activity against HIV1 LAI infected in human 12D7 cells overexpressing p-gp assessed as reduction in P24 level at 0.08 to 1.25 uM incubated for 3 days followed by replacement of fresh medium containing compound and measured after 3 days by ELISA. Particulars: M:B_Lai. The series is classed as functional, organism-based. Summed up: (§2)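 12D7 CD4+ T cells in log phase, resuspended at 1 million/mL, infected 4 h with 500 TCID50 HIV-1 LAI, washed three times, plated at 75 000 cells/mL; compound added at 0.05% DMSO in RPMI 1640 with 10% FBS, L-glutamine and penicillin/streptomycin; medium with same compound level renewed day 3; day-6 supernatant p24 (gag) quantified by ELISA; duplicate runs.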
On the technique in general: An ELISA detects its analyte on a solid surface through an enzyme-linked reagent.

Series [6] in a line: Stability of compound in RPMI medium at 100 uM after 3 days by UPLC-MS analysis. The series is classed as physicochemical. Conditions: read-out: Stability. Put shortly: (§3)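 Heterodimer at 100 μM was held at 37 °C in 12D7 cell medium with 1% DMSO. The medium was RPMI 1640 with penicillin/streptomycin, 5 mM L-glutamine and 10% FBS. Every 24 h an aliquot was quenched 1:1 with ice-cold acetonitrile containing 1.0 mM 4-methoxybenzyl alcohol, then centrifuged. Supernatant was run on C8 RP-HPLC (0.05% TFA, 15–75% acetonitrile over 30 min, UV 254 nm), in duplicate.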

Series [7] in a line: Stability of compound in PBS after 3 days by UPLC-MS analysis. The series is classed as physicochemical. Particulars: read-out: Stability.
Series [8] addresses T1, P-gp (ABCB1) (Homo sapiens, UniProt P08183). In words: Inhibition of P-gp in human 12D7-MDR cells up to 500 uM using NBD-Aba as substrate after 30 mins by flow cytometric analysis relative to control. Particulars: probe NBD-Aba.
The target of series [9] is T1, P-gp (ABCB1). In words: Inhibition of P-gp in human 12D7-MDR cells up to 500 uM using calcein-AM as substrate after 30 mins by flow cytometric analysis relative to control. Particulars: probe calcein-AM.
Series [10] has as its system Human immunodeficiency virus 1. In words: Antiviral activity against HIV1 LAI infected in human 12D7 cells overexpressing p-gp assessed as reduction in P24 level at 1:1 ratio of test compound to abacavir incubated for 3 days followed by followed by replacement of fresh medium containing compound and measured after 3 days by ELISA. The class given is functional, organism-based. Conditions: M:B_Lai. Summed up:
as §2

Series [11] in a line: Stability of compound in PBS after 1 week by UPLC-MS analysis. Conditions: read-out: Stability. The series is classed as physicochemical.
Series [12] in a line: Produrg conversion in pH 7.4 PBS/30% methanol assessed as GSH-mediated nelfinavir formation by measuring half life at 4 uM in presence of 10 mM GSH by UPLC-MS analysis. The series is classed as ADME. Particulars: pH 7.4, 4 µM. Summed up:
as §1

Series [13] in a line: Stability of compound in RPMI medium at 100 uM after 1 week by UPLC-MS analysis. Particulars: read-out: Stability. The series is classed as physicochemical. Put shortly:
as §3

A short description of series [14]: Produrg conversion in pH 7.4 PBS/30% methanol assessed as DTT-mediated nelfinavir formation by measuring half life at 4 uM in presence of 250 mM DTT by UPLC-MS analysis. The series is classed as ADME. Particulars: buffer, pH 7.4, 4 µM. Put shortly:
as §1

Structures are written as SMILES. Calls of active or inactive are those of the source. No cut-off for these calls is given here.

T1 sequence (P08183 whole entry): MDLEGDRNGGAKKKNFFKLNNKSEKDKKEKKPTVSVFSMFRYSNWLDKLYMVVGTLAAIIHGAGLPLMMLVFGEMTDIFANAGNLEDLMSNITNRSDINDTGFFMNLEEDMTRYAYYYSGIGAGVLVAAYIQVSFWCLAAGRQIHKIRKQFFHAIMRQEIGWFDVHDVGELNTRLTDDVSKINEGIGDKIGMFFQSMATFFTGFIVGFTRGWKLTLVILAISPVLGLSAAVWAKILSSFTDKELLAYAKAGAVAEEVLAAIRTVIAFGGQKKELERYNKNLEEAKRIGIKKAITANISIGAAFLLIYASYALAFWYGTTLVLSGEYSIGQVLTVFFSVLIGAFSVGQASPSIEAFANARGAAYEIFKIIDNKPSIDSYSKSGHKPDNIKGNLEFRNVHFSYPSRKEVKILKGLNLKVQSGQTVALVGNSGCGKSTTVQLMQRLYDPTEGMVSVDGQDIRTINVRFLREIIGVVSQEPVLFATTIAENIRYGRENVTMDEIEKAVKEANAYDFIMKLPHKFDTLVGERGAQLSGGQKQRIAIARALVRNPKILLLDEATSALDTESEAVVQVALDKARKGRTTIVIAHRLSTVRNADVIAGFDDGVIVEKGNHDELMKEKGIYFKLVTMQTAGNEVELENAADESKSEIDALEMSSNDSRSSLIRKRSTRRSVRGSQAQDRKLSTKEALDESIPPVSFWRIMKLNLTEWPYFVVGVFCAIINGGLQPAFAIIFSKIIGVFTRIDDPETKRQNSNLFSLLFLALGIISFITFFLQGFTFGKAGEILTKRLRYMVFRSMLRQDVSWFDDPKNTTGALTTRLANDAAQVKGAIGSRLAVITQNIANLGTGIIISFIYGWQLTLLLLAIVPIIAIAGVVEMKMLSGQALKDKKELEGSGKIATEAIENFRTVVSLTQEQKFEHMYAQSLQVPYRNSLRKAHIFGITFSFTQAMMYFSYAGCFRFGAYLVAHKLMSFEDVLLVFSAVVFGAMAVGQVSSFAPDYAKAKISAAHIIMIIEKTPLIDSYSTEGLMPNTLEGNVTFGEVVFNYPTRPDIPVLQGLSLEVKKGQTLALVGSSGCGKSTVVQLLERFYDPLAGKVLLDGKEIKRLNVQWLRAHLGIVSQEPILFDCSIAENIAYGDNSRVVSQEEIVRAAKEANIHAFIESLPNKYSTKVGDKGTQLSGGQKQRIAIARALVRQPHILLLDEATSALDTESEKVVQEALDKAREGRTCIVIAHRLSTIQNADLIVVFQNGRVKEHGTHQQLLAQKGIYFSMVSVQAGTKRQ

`CC(C)CN(C[C@@H](OC(=O)CCCSSCCCC(=O)OC[C@@H]1C=C[C@H](n2cnc3c(NC4CC4)nc(N)nc32)C1)[C@H](Cc1ccccc1)NC(=O)O[C@H]1CO[C@H]2OCC[C@H]21)S(=O)(=O)c1ccc(N)cc1`: the t1/2 in [1] was 36.3 h; in [2], 34.5 h; in series [3], 21.6 h; in series [4], 21.3 h. For the same compound, the outcome in series [5] was Active. The remaining at 72 h, 100 µM in series [6] was over 95%. In series [7], the remaining at 72 h is over 95%.
Regarding `Nc1nc(NC2CC2)c2ncn([C@H]3C=C[C@@H](CO)C3)c2n1` [ABACAVIR], the inhibition at 0.5 h on P-gp (ABCB1) [8] and on P-gp (ABCB1) [9] was under 10% in each case. Further, in series [5], the result was Active.
Consider `Cc1c(O)cccc1C(=O)N[C@@H](CSc1ccccc1)[C@H](O)CN1C[C@H]2CCCC[C@H]2C[C@H]1C(=O)NC(C)(C)C`, for which the result in series [10] and in series [5] was Active.
In the case of `CC(C)CN(C[C@@H](O)[C@H](Cc1ccccc1)NC(=O)O[C@H]1CO[C@H]2OCC[C@H]21)S(=O)(=O)c1ccc(N)cc1`, the result in [10] and in [5] was Active.
For `Cc1c(OC(=O)CCCSSCCCC(=O)OC[C@@H]2C=C[C@H](n3cnc4c(NC5CC5)nc(N)nc43)C2)cccc1C(=O)N[C@@H](CSc1ccccc1)[C@H](O)CN1C[C@H]2CCCC[C@H]2C[C@H]1C(=O)NC(C)(C)C`, the t1/2 was 31.8 h in series [2], 29.4 h in series [3], 10.3 h in series [12] and 1.2 h in [14]. Besides, the remaining at 168 h in series [11] was over 95%. Also, the remaining at 168 h, 100 µM in series [13] was over 95%. Further, the result in [5] was Active.

Usually inhibition stands for how much of the control response was suppressed.

(Values after ChEMBL document CHEMBL4402525, “Potential Tools for Eradicating HIV Reservoirs in the Brain: Development of Trojan Horse Prodrugs for the Inhibition of P-Glycoprotein with Anti-HIV-1 Activity” (J Med Chem, 2020).)
